14 molecules from ChEMBL document CHEMBL1142551, “Acylamido analogs of endocannabinoids selectively inhibit cancer cell proliferation” (Bioorg Med Chem, 2008) can be followed below.

The source made the active and inactive calls. The rule behind the calls is not given here.

In one data set the test system is HTB126. As to the kind of experiment: Antiproliferative activity against human HTB126 cells assessed as […] at 10 uM after 72 hrs by luciferase assay. It is filed as functional, cell-based.
Details: not given
In short, it runs like this:
(§1)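 HTB-126 human breast tumour cells, 2000 cells/well in 24-well plates, grown 24 h, then given vehicle or agent at 10 µM final (diluted from a DMSO stock), N = 6. Parallel plates assayed at successive times after treatment by CellTiter-Glo luciferase ATP luminescence, read 15 min after adding an equal volume of reagent; raw units reported.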
As for `CCCCCCC(C)(C)c1cc(O)c2c(c1)OC(C)(C)[C@@H]1CC=C(C(=O)O)C[C@@H]21`, the result was Active.

Consider `CCCCCCCCCCCCCCCC(=O)N[C@@H](Cc1ccc(O)cc1)C(=O)O`, for which the result was Active.

In the next data set the test system is HTB126. The data set can be described thus: Antiproliferative activity against human HTB126 cells at 0.1 to 1.0 uM after 48 hrs by luciferase assay relative to control. It is filed as functional, cell-based.
Details: not given
An outline of the steps:
(§2)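 Matched breast lines from the same donor: HTB-125 (normal) and HTB-126 (tumor), seeded in 96-well plates and treated 24 h after seeding, DMSO vehicle. CellTiter-Glo ATP luminescence read 48 h after treatment. Four replicates per point over a dose series; values expressed as percent of vehicle-treated wells.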
For the molecule `CCCCCCCCCCCCCCCC(=O)N[C@@H](Cc1ccc(O)cc1)C(=O)O`, the result was inactive.

The next data set relates to RBL-2H3. As to the kind of experiment: Antiproliferative activity against rat RBL2H3 cells at 0.1 uM treated 1 hr before LPS-challenge assessed after 24 hrs relative to control. It is filed as functional.
Details: not given
In short, it runs like this: (§3)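 RBL-2H3 mast cells, 500 cells/well in 96-well plates, grown 24 h, medium changed and cells held 4 h. Agent added 1 h before LPS (10 ng/ml), then 24 h further incubation. Cell number by CellTiter-Glo luminescence, n = 3; values given as raw response and as percent of DMSO control.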
For `CCCCC/C=C\C/C=C\C/C=C\C/C=C\CCCC(=O)NCCCC(=O)O` [ARACHIDONOYL GABA], the Activity amounted to 100%.

In turn, `CCCCC/C=C\C/C=C\C/C=C\C/C=C\CCCC(=O)NCCc1ccc(O)c(O)c1` [ARACHIDONOYL DOPAMINE] gave an Activity of 110%.

As for `CCCCCCCCCCCCCCCC(=O)NCCCC(=O)O` [PALMITOYL GABA], the Activity is reported as 120%.

As for `CCCCC/C=C\C/C=C\C/C=C\C/C=C\CCCC(=O)NCC(=O)O` [ARACHIDONOYL GLYCINE], the Activity is recorded as 130%.

`CCCCCCCCCCCCCCCC(=O)NCCc1ccc(O)c(O)c1` [PALMITOYL DOPAMINE] registered an Activity of 130%.

`CCCCC/C=C\C/C=C\C/C=C\C/C=C\CCCC(=O)N[C@@H](C)C(=O)O`: the Activity was found to be 120%.

The molecule `CCCCCCCCCCCCCCCC(=O)N[C@@H](C)C(=O)O` displayed an Activity of 110%.

Regarding `CCCCCCCCCCCCCCCC(=O)NCC(=O)O` [PALMITOYL GLYCINE], the Activity was 130%.

A further data set relates to RBL-2H3. As to the kind of experiment: Antiproliferative activity against rat RBL2H3 cells at 10 uM treated 1 hr before LPS-challenge assessed after 24 hrs relative to control. It is filed as functional.
Details: not given
An outline of the steps:
as §3
In turn, `CCCCC/C=C\C/C=C\C/C=C\C/C=C\CCCC(=O)NCCCC(=O)O` [ARACHIDONOYL GABA] gave an Activity of 15%.

For the molecule `CCCCC/C=C\C/C=C\C/C=C\C/C=C\CCCC(=O)NCCc1ccc(O)c(O)c1` [ARACHIDONOYL DOPAMINE], the Activity is 14%.

`CCCCCCCCCCCCCCCC(=O)NCCCC(=O)O` [PALMITOYL GABA] displayed an Activity of 100%.

`CCCCC/C=C\C/C=C\C/C=C\C/C=C\CCCC(=O)NCC(=O)O` [ARACHIDONOYL GLYCINE] displayed an Activity of 21%.

`CCCCCCCCCCCCCCCC(=O)NCCc1ccc(O)c(O)c1` [PALMITOYL DOPAMINE] gave an Activity of 15%.

In turn, `CCCCC/C=C\C/C=C\C/C=C\C/C=C\CCCC(=O)N[C@@H](C)C(=O)O` registered an Activity of 50%.

With `CCCCCCCCCCCCCCCC(=O)N[C@@H](C)C(=O)O`, the Activity is recorded as 10%.

As to `CCCCCCCCCCCCCCCC(=O)NCC(=O)O` [PALMITOYL GLYCINE], the Activity is on record as 110%.

A further data set relates to HTB126. As to the kind of experiment: Antiproliferative activity against human HTB126 cells assessed as […] at 10 uM after 48 hrs by luciferase assay.
Details: not given
The format is functional, cell-based. In short, it runs like this:
as §1
For the molecule `CCCCCCC(C)(C)c1cc(O)c2c(c1)OC(C)(C)[C@@H]1CC=C(C(=O)O)C[C@@H]21`, the outcome was Active.

With `CCCCCCCCCCCCCCCC(=O)N[C@@H](Cc1ccc(O)cc1)C(=O)O`, the result was Active.

A further data set deals with HTB126. The data set can be described thus: Antiproliferative activity against human HTB126 cells assessed as […] at 10 uM after 24 hrs by luciferase assay. The format is functional, cell-based.
Details: not given
In short, it runs like this:
as §1
On to `CCCCCCC(C)(C)c1cc(O)c2c(c1)OC(C)(C)[C@@H]1CC=C(C(=O)O)C[C@@H]21`, for which the result was Active.

For `CCCCCCCCCCCCCCCC(=O)N[C@@H](Cc1ccc(O)cc1)C(=O)O`, the result was Active.

A further data set concerns HeLa. The data set can be described thus: Antiproliferative activity against human HeLa cells at 10 uM after 48 hrs relative to control.
Details: not given
The format is functional, cell-based. In short, it runs like this:
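HeLa cells grown in DMEM with 10% FBS, seeded in 96-well plates and treated 24 h after seeding. CellTiter-Glo assay run 48 h post-treatment, four replicates per concentration. Results given as mean ± SEM relative to DMSO vehicle.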
In the case of `CCCCC/C=C\C/C=C\C/C=C\CCCCC(=O)NCCc1ccc(O)c(O)c1`, the result was Active.

Turning to `CCCCC/C=C\C/C=C\C/C=C\C/C=C\CCCCCC(=O)NCCc1ccc(O)c(O)c1`, the result was Active.

Turning to `CCCCCCC(C)(C)c1cc(O)c2c(c1)OC(C)(C)[C@@H]1CC=C(C(=O)O)C[C@@H]21`, the outcome was Active.

Regarding `CCCCCCCC/C=C\CCCCCCCC(=O)NCCc1ccc(O)c(O)c1` [OLEOYL DOPAMINE], the outcome was Active.

With `CCCCC/C=C\C/C=C\C/C=C\CCCCCCC(=O)NCCc1ccc(O)c(O)c1`, the outcome was Active.

With `CCCCCCCCCCCCCCCC(=O)NCC(=O)O` [PALMITOYL GLYCINE], the outcome was Active.

System in the next data set: not listed separately
The data set can be described thus: Antiproliferative activity against human HTB125 cells at 10 uM after 48 hrs by luciferase assay relative to control. It is filed as cell-based. Conditions: htb125, 48 h. In short, it runs like this: as §2
As to `CCCCCCCCCCCCCCCC(=O)NCCc1ccc(O)c(O)c1` [PALMITOYL DOPAMINE], the Activity result was “Not Active”.

System in a further data set: not listed separately
The data set can be described thus: Antiproliferative activity against human WI38 cells at 10 uM after 48 hrs relative to control. The format is cell-based. Conditions: wi-38, 48 h. In short, it runs like this:
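WI-38 embryonic lung fibroblasts grown in DMEM with 10% FBS and passaged with trypsin. Plated in 96-well format and exposed to a single 10 µM concentration, with DMSO vehicle. CellTiter-Glo luminescence read 48 h after treatment, four replicates. Values given as percent of control ± SD.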
For `CCCCC/C=C\C/C=C\C/C=C\CCCCC(=O)NCCc1ccc(O)c(O)c1`, the Activity came to 38.3%.

Molecule `CCCCC/C=C\C/C=C\C/C=C\C/C=C\CCCC(=O)NCCc1ccc(O)c(O)c1` [ARACHIDONOYL DOPAMINE] showed an Activity of 22.1%.

`CCCCC/C=C\C/C=C\C/C=C\C/C=C\CCCCCC(=O)NCCc1ccc(O)c(O)c1` had an Activity of 25.7%.

`CCCCCCCC/C=C\CCCCCCCC(=O)NCCc1ccc(O)c(O)c1` [OLEOYL DOPAMINE]: the Activity was 24%.

`CCCCCCCCCCCCCCCC(=O)NCCc1ccc(O)c(O)c1` [PALMITOYL DOPAMINE] returned an Activity of 41.6%.

With `CCCCC/C=C\C/C=C\C/C=C\CCCCCCC(=O)NCCc1ccc(O)c(O)c1`, the Activity is 25.5%.

Another data set relates to HTB126. The data set can be described thus: Antiproliferative activity against human HTB126 cells assessed as fluorescence units at 10 uM after 48 hrs by luciferase assay in presence of rimonabant. The format is functional, cell-based.
Details: not given
An outline of the steps:
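HTB-126 tumor breast cells in 96-well plates. Rimonabant (10 µM) added 30 min before the test agent (10 µM). CellTiter-Glo luminescence read 48 h later, four replicates. Values reported as raw fluorescence units rather than percent, because there are two control treatments.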
As to `CCCCCCCCCCCCCCCC(=O)N[C@@H](Cc1ccc(O)cc1)C(=O)O`, the outcome was inactive.

Another data set relates to RBL-2H3. As to the kind of experiment: Antiproliferative activity against rat RBL2H3 cells at 1 uM treated 1 hr before LPS-challenge assessed after 24 hrs relative to control. The format is functional.
Details: not given
An outline of the steps: as §3
On to `CCCCC/C=C\C/C=C\C/C=C\C/C=C\CCCC(=O)NCCCC(=O)O` [ARACHIDONOYL GABA], for which the Activity worked out at 120%.

`CCCCC/C=C\C/C=C\C/C=C\C/C=C\CCCC(=O)NCCc1ccc(O)c(O)c1` [ARACHIDONOYL DOPAMINE]: the Activity stood at 70%.

For the molecule `CCCCCCCCCCCCCCCC(=O)NCCCC(=O)O` [PALMITOYL GABA], the Activity is listed as 100%.

As for `CCCCC/C=C\C/C=C\C/C=C\C/C=C\CCCC(=O)NCC(=O)O` [ARACHIDONOYL GLYCINE], the Activity stood at 130%.

Turning to `CCCCCCCCCCCCCCCC(=O)NCCc1ccc(O)c(O)c1` [PALMITOYL DOPAMINE], the Activity was determined as 50%.

For `CCCCC/C=C\C/C=C\C/C=C\C/C=C\CCCC(=O)N[C@@H](C)C(=O)O`, the Activity stood at 160%.

Turning to `CCCCCCCCCCCCCCCC(=O)N[C@@H](C)C(=O)O`, the Activity worked out at 90%.

`CCCCCCCCCCCCCCCC(=O)NCC(=O)O` [PALMITOYL GLYCINE]: the Activity stood at 110%.

For the next data set, the system named is RAW264.7. As to the kind of experiment: Antiproliferative activity against mouse RAW264.7 cells at 10 uM after 48 hrs relative to control.
Details: not given
It is filed as functional. In short, it runs like this:
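RAW264.7 cells grown in RPMI with 10% FBS and passaged by scraping. Seeded in 96-well plates, treated at 10 µM 24 h after seeding, four replicates. CellTiter-Glo ATP luminescence read 48 h after treatment; results given as percent of vehicle-treated control with SD.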
Molecule `CCCCC/C=C\C/C=C\C/C=C\CCCCC(=O)NCCc1ccc(O)c(O)c1` returned an Activity of 6.1%.

`CCCCC/C=C\C/C=C\C/C=C\C/C=C\CCCC(=O)NCCc1ccc(O)c(O)c1` [ARACHIDONOYL DOPAMINE] gave an Activity of 2.33%.

`CCCCC/C=C\C/C=C\C/C=C\C/C=C\CCCCCC(=O)NCCc1ccc(O)c(O)c1` returned an Activity of 4.32%.

Turning to `CCCCCCCC/C=C\CCCCCCCC(=O)NCCc1ccc(O)c(O)c1` [OLEOYL DOPAMINE], the Activity worked out at 7.02%.

`CCCCCCCCCCCCCCCC(=O)NCCc1ccc(O)c(O)c1` [PALMITOYL DOPAMINE] registered an Activity of 11.1%.

`CCCCC/C=C\C/C=C\C/C=C\CCCCCCC(=O)NCCc1ccc(O)c(O)c1` registered an Activity of 5.72%.

System in another data set: not listed separately
As to the kind of experiment: (§4) Antiproliferative activity against human HTB126 cells at 10 uM after 48 hrs by luciferase assay relative to control. Particulars: HTB126, 48 h. It is filed as functional. In short, it runs like this: (§5)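 HTB-126 cells, with matched normal HTB-125 from the same donor, in DMEM with 10% FBS. Cells seeded in 96-well plates and treated 24 h after seeding across a dose range, four replicates per point. CellTiter-Glo ATP luminescence read 48 h after treatment; values given as percent of vehicle (DMSO) wells.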
Usually inhibition stands for the percentage by which the read-out fell short of the control. High values mean a response far below the control, low ones a response near the control. `CCCCCCCCCCCCCCCC(=O)NCCc1ccc(O)c(O)c1` [PALMITOYL DOPAMINE] gave an inhibition at 10 µM of 80%.

The next data set deals with HTB126. The data set is described as §4. The format is functional.
Details: not given
An outline of the steps:
as §5
On to `CCCCCCCCCCCCCCCC(=O)N[C@@H](Cc1ccc(O)cc1)C(=O)O`, for which the outcome was Active.

The subject of another data set is HTB126. As to the kind of experiment: Antiproliferative activity against human HTB126 cells assessed as […] at 10 uM after 96 hrs by luciferase assay.
Details: not given
The format is functional, cell-based. An outline of the steps: as §1
As for `CCCCCCC(C)(C)c1cc(O)c2c(c1)OC(C)(C)[C@@H]1CC=C(C(=O)O)C[C@@H]21`, the outcome was Active.

System in a further data set: not listed separately
The data set can be described thus: Antiproliferative activity against human HTB125 cells at 0.1 to 1.0 uM after 48 hrs by luciferase assay relative to control. The format is cell-based. Conditions: htb125, 48 h. An outline of the steps:
as §2
In the case of `CCCCCCCCCCCCCCCC(=O)N[C@@H](Cc1ccc(O)cc1)C(=O)O`, the Activity result is “Non-toxic”.
